Measurements pooled from the literature.
Compare with care: the assays were run in different laboratories.
Target: LIM domain kinase 2 (LIMK2, Homo sapiens, UniProt P53671)

Structure (SMILES) | effect on | mode | method | tested at | measurement | value
CC(C)(C)c1nc(-c2cccc(NS(=O)(=O)c3c(F)cccc3F)c2F)c(-c2ccnc(N)n2)s1 | enzyme activity | inhibitor | radiometric | 1 µM | remaining activity | 87%
CCOc1cc(-c2nncn2C)ccc1Nc1ncc2cc(C)nc(NCC(C)(C)C)c2n1 | cell-free assay |  | TR-FRET | 1 µM | inhibition | ≤ 15%
COc1cc(Cl)c(C(=O)N[C@@H](CN[C@H]2CC[C@@H](N)CC2)Cc2ccc(C#N)cc2)cc1-c1ccc(CN[C@H](C)c2ccc(C)cc2)o1 | enzyme activity | inhibitor |  | 1 µM | remaining activity | 101%
Cc1sc(C(=O)NC2COC2)cc1-n1cc(NC(=O)Nc2c(F)cccc2Cl)cn1 | enzyme activity | inhibitor |  | 10 µM | remaining activity | 113%
O=C(N[C@H]1CCCCC/C=C\C2C[C@@]2(C(=O)O)NC(=O)[C@@H]2C[C@@H](Oc3ccncc3)CN2C1=O)OC1CCCC1 (stereo partly drawn) | binding |  | competition with immobilised ligand | 1 µM | remaining binding | 93%
Cc1ccc(C(=O)Nc2ccc(CN3CCN(C)CC3)c(C(F)(F)F)c2)cc1C#Cc1cnc2cccnn12 | enzyme activity | inhibitor |  | 23.5 nM | remaining activity | 100%
O=C(NCc1ncc(C(F)(F)F)cc1Cl)c1ccc2c(c1)C1(CCS(=O)(=O)CC1)[C@@H](C1CC1)N2S(=O)(=O)c1ccc(F)cc1 | cell-free assay |  | competition with immobilised ligand | 1 µM | remaining binding | 94%
CC(C)(C)c1nc2c(s1)c1nc(N)ncc1c1ccc(NS(=O)(=O)c3c(F)cccc3F)c(F)c12 | enzyme activity | inhibitor | radiometric | 1 µM | remaining activity | 92%
Nc1ncnc2occ(-c3ccc(NC(=O)Nc4cc(C(F)(F)F)ccc4F)cc3)c12 | cell-free assay | inhibitor |  | 20 µM | remaining signal | 8.8%
O=C(Nc1cnn(-c2csc(C(=O)NC3COC3)c2)c1)Nc1ccccc1Cl | enzyme activity | inhibitor |  | 5 µM | remaining activity | 96.8%
c1cnn2ncc(-c3ccnc(N4CCC45COC5)n3)c2c1 | binding |  |  | 1 µM | remaining binding | 82%
CN1CC(Oc2cnc(C#N)cc2-c2ccn3nc(NC(=O)C4CC4)cc3c2)C1 | enzyme activity | inhibitor |  | 1 µM | inhibition | 5%
